Reference: ChEMBL document CHEMBL4387703, “Lead optimization and biological evaluation of fragment-based cN-II inhibitors” (Eur J Med Chem, 2019)

Key:
Details in all cases: Homo sapiens
[1] = compound: O=C(Nc1ncnc2c1ncn2CP(=O)(O)O)c1cccc(-c2ccccc2)c1; experiment: Competitive inhibition of recombinant cN-II (unknown origin) using varying level of IMP as substrate assessed as substrate Km by HPLC method based Lineweaver-Burk plot analysis
Procedure, shortened: (§1)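 Enzyme, alone or with compound, was mixed with IMP (0.2 to 3 mM) under stirring at 37 °C in imidazole pH 6.5/NaCl/MgCl2 buffer. Samples were taken every 7 s and quenched with 10% perchloric acid. IMP and inosine were quantified by SAX HPLC in 10 mM ammonium phosphate pH 5.5. Data were fitted to competitive, non-competitive, uncompetitive or mixed inhibition equations.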

[2] = compound: O=C(Nc1ncnc2c1ncn2CP(=O)(O)O)c1cccc(-c2ccccc2)c1; experiment: Mixed type inhibition of recombinant cN-II (unknown origin) assessed as substrate Kcat using varying level of IMP as substrate by HPLC method based Lineweaver-Burk plot analysis; procedure, shortened: as §1
[3] = compound: O=C(Nc1ncnc2c1ncn2CP(=O)(O)O)c1cccc(-c2ccccc2)c1; experiment: Noncompetitive inhibition of recombinant cN-II (unknown origin) assessed as substrate Km using varying level of IMP as substrate by HPLC method based Lineweaver-Burk plot analysis; procedure, shortened: as §1
[4] = compound: O=C(Nc1ncnc2c1ncn2CP(=O)(O)O)c1cccc(-c2ccccc2)c1; experiment: Mixed type inhibition of recombinant cN-II (unknown origin) assessed as substrate Km using varying level of IMP as substrate by HPLC method based Lineweaver-Burk plot analysis; procedure, shortened: as §1
[5] = compound: O=C(Nc1ncnc2c1ncn2CP(=O)(O)O)c1cccc(-c2ccccc2)c1; experiment: Noncompetitive inhibition of recombinant cN-II (unknown origin) assessed as substrate Kcat using varying level of IMP as substrate by HPLC method based Lineweaver-Burk plot analysis; procedure, shortened: as §1
[6] = compound: O=C(Nc1ncnc2c1ncn2CP(=O)(O)O)c1cccc(-c2ccccc2)c1; experiment: Competitive inhibition of recombinant cN-II (unknown origin) using varying level of IMP as substrate assessed as substrate Kcat by HPLC method based Lineweaver-Burk plot analysis; procedure, shortened: as §1
[7] = compound: O=C(Nc1ncnc2c1ncn2CP(=O)(O)O)c1cccc(-c2ccccc2)c1; experiment: Uncompetitive inhibition of recombinant cN-II (unknown origin) assessed as substrate Kcat using varying level of IMP as substrate by HPLC method based Lineweaver-Burk plot analysis; procedure, shortened: as §1
[8] = compound: O=C(Nc1ncnc2c1ncn2CP(=O)(O)O)c1cccc(-c2ccccc2)c1; experiment: Uncompetitive inhibition of recombinant cN-II (unknown origin) assessed as substrate Km using varying level of IMP as substrate by HPLC method based Lineweaver-Burk plot analysis; procedure, shortened: as §1

B1: 5'-nucleotidase (Homo sapiens), P21589 (protein)
chain: MCPRAARAPATLLLALGAVLWPAAGAWELTILHTNDVHSRLEQTSEDSSKCVNASRCMGGVARLFTKVQQIRRAEPNVLLLDAGDQYQGTIWFTVYKGAEVAHFMNALRYDAMALGNHEFDNGVEGLIEPLLKEAKFPILSANIKAKGPLASQISGLYLPYKVLPVGDEVVGIVGYTSKETPFLSNPGTNLVFEDEITALQPEVDKLKTLNVNKIIALGHSGFEMDKLIAQKVRGVDVVVGGHSNTFLYTGNPPSKEVPAGKYPFIVTSDDGRKVPVVQAYAFGKYLGYLKIEFDERGNVISSHGNPILLNSSIPEDPSIKADINKWRIKLDNYSTQELGKTIVYLDGSSQSCRFRECNMGNLICDAMINNNLRHTDEMFWNHVSMCILNGGGIRSPIDERNNGTITWENLAAVLPFGGTFDLVQLKGSTLKKAFEHSVHRYGQSTGEFLQVGGIHVVYDLSRKPGDRVVKLDVLCTKCRVPSYDPLKMDEVYKVILPNFLANGGDGFQMIKDELLRHDSGDQDINVVSTYISKMKVIYPAVEGRIKFSTGSHCHGSFSLIFLSLWAVIFVLYQ
[1]
  Km: 1070 µM
[2]
  kcat: 49.9 s⁻¹
[3]
  Km: 1260 µM
[4]
  Km: 1070 µM
[5]
  kcat: 53.1 s⁻¹
[6]
  kcat: 49.9 s⁻¹
[7]
  kcat: 54.1 s⁻¹
[8]
  Km: 1360 µM
